Reference: ChEMBL document CHEMBL2331329, “Synthesis and biological evaluation of 2-(alkoxycarbonyl)-3-anilinobenzo[b]thiophenes and thieno[2,3-b]pyridines as new potent anticancer agents” (J Med Chem, 2013)
pIC50: −log10 of the molar value. Values belong to the molecule of their own block, whether it stands above or below them. The source made the active and inactive calls. The calls are words filed in the database; no cut-off is given here.

How the values were obtained:
[1] = system: HeLa; experiment: Cytotoxicity against human HeLa cells after 72 hrs by MTT assay; assay type: functional, cell-based
[2] = Cytotoxicity against human SEM cells after 72 hrs by MTT assay; assay type: functional, cell-based
Procedure, shortened: (§1)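 Cells plated at 8 × 10^3 per well, 18 h at 37 °C, 5% CO2, then fresh medium with graded compound concentrations (DMSO ≤0.25%) for 72 h. Jurkat, SEM, HL-60 grown in RPMI-1640; A549, HeLa, HT-29, MCF-7 in DMEM; 10% FBS with penicillin/streptomycin. MTT viability read-out; IC50 vs 0.25% DMSO controls; mean ± SE of at least three independent experiments.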

[3] = system: HL-60; experiment: Cytotoxicity against human HL60 cells after 72 hrs by MTT assay; assay type: functional, cell-based; settings: HL-60, 72 h
[4] = system: MCF7; experiment: Cytotoxicity against human MCF7 cells after 72 hrs by MTT assay; assay type: functional, cell-based; settings: MCF7, 72 h
[5] = system: A549; experiment: Cytotoxicity against human A549 cells after 72 hrs by MTT assay; assay type: functional, cell-based; settings: A549, 72 h
[6] = system: Jurkat; experiment: Cytotoxicity against human Jurkat cells after 72 hrs by MTT assay; assay type: functional, cell-based; procedure, shortened: as §1
[7] = system: HT-29; experiment: Cytotoxicity against human HT-29 cells after 72 hrs by MTT assay; assay type: functional, cell-based; settings: HT-29, 72 h
[8] = Antitumor activity against mouse BNL 1ME A.7R.1 cells xenografted in Balb/c mouse assessed as reduction in tumor growth at 5 mg/kg, ip QD for 7 days; assay type: functional; parameters: scale not given: the % may be the effect or the level left; settings: route intraperitoneal
Procedure, shortened: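 Male Balb/c mice, 8 weeks old, given 10^7 syngeneic BNL 1ME A.7R.1 hepatoma cells subcutaneously in the dorsal region in 200 μL PBS. Randomised to groups of five. Dosed intraperitoneally once daily for 7 days at 5 mg/kg in 0.9% NaCl with 5% PEG 400 and 0.5% Tween 80, against vehicle and CA-4P. Tumours measured daily by caliper, V = AB2/2; body weight recorded. Mean ± SEM.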

[9] = species on record: Bos taurus; experiment: Displacement of [3H]colchicine from bovine brain tubulin at 5 uM after 20 mins by turbidimetric analysis
[10] = species on record: Bos taurus; experiment: Displacement of [3H]colchicine from bovine brain tubulin at 1 uM after 20 mins by turbidimetric analysis
[11] = Inhibition of bovine brain tubulin polymerization after 20 mins by turbidimetric analysis; parameters: species or system Bos taurus
Procedure, shortened: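 Bovine brain tubulin (10 μM) preincubated with varying compound concentrations in glutamate buffer at 30 °C, chilled to 0 °C, 0.4 mM GTP added, then warmed to 30 °C in a recording spectrophotometer.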

[12] = system: LoVo; experiment: Cytotoxicity against human LoVo cells after 72 hrs by MTT assay; assay type: functional, cell-based
Procedure, shortened: (§2)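 MTT viability test: 8 × 10^3 cells per well settled 18 h at 37 °C, 5% CO2, then given fresh medium with compound (from 10 mM DMSO stocks, final DMSO ≤0.25%) for 72 h. […] CEMVbl-100 is a vinblastine-selected P-gp line; LoVoDoxo is grown in Ham's F12 with 0.1 μg/mL doxorubicin. Resistance index = resistant IC50/parental IC50.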

[13] = system: LoVo; experiment: Resistance index, ratio of IC50 for human LoVo/DX cells to IC50 for human LoVo cells; assay type: functional; procedure, shortened: as §2
[14] = Cytotoxicity against human LoVo/DX cells after 72 hrs by MTT assay; assay type: functional, cell-based; procedure, shortened: as §2
[15] = system: HT-29; experiment: Cell cycle arrest in human HT-29 cells assessed as accumulation at G2/M phase at >20 nM after 24 hrs by propidium iodide staining-based flow cytometry; assay type: functional
Procedure, shortened: (§3)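 Jurkat, HT-29 and HeLa cells in exponential growth (5 × 10^5 cells) treated 24 h at a range of concentrations. Fixed in ice-cold 70% ethanol, lysed with buffer containing RNase A and 0.1% Triton X-100, stained with propidium iodide. DNA content read by flow cytometry and the percentage of cells per cycle phase derived from DNA histograms.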

[16] = system: HeLa; experiment: Cell cycle arrest in human HeLa cells assessed as accumulation at G2/M phase after 24 hrs by propidium iodide staining-based flow cytometry; assay type: functional; procedure, shortened: as §3
[17] = system: CCRF-CEM; experiment: Cytotoxicity against human CEM cells after 72 hrs by MTT assay; assay type: functional, cell-based; procedure, shortened: as §2
[18] = system: CCRF-CEM; experiment: Resistance index, ratio of IC50 for human CEM/VBL100 cells to IC50 for human CEM cells; assay type: functional; procedure, shortened: as §2
[19] = system: HeLa; experiment: Induction of apoptosis in human HeLa cells assessed as ROS production at 10 to 100 nM after 24 to 48 hrs by H2-DCFDA staining-based flow cytometry relative to control; assay type: functional, cell-based
Procedure, shortened: (§4)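 HeLa cells treated 24 or 48 h, then stained with H2-DCFDA or hydroethidine. ROS read by flow cytometry against untreated control. Mean ± SEM of three independent experiments.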

[20] = Cytotoxicity against human A549-T12 cells after 72 hrs by MTT assay; assay type: functional, cell-based; settings: A549, 72 h
Procedure, shortened: (§5)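 Mean ± SE of at least three independent experiments. Resistance ratio = IC50 in resistant line/IC50 in nonresistant line.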

[21] = system: HeLa; experiment: Cell cycle arrest in human HeLa cells assessed as accumulation at G2/M phase at >20 nM after 24 hrs by propidium iodide staining-based flow cytometry; assay type: functional; procedure, shortened: as §3
[22] = system: HeLa; experiment: Induction of apoptosis in human HeLa cells assessed as early apoptotic cells at 10 to 100 nM by annexin V-FITC and propidium iodide staining-based flow cytometry; assay type: functional, cell-based; settings: TDE = time-dependent effect
Procedure, shortened: (§6)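 HeLa cells treated 24 or 48 h, then co-labelled with annexin-V–FITC and propidium iodide. Flow cytometry with 488 nm excitation and emission at 525 nm (FITC) and 585 nm (PI); early apoptotic cells counted as annexin-V+/PI−. Mean ± SEM of three independent experiments.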

[23] = system: Jurkat; experiment: Cell cycle arrest in human Jurkat cells assessed as accumulation at G2/M phase after 24 hrs by propidium iodide staining-based flow cytometry; assay type: functional; procedure, shortened: as §3
[24] = system: Jurkat; experiment: Cell cycle arrest in human Jurkat cells assessed as accumulation at G2/M phase at >20 nM after 24 hrs by propidium iodide staining-based flow cytometry; assay type: functional; procedure, shortened: as §3
[25] = system: HeLa; experiment: Cell cycle arrest in human HeLa cells assessed as accumulation at G2/M phase at 20 nM after 24 hrs by propidium iodide staining-based flow cytometry; assay type: functional; procedure, shortened: as §3
[26] = Cytotoxicity against human CEM/VBL100 cells after 72 hrs by MTT assay; assay type: functional, cell-based; settings: CEM/VBL100, 72 h; procedure, shortened: as §2
[27] = system: HeLa; experiment: Induction of apoptosis in human HeLa cells assessed as mitochondrial membrane depolarization at 10 to 100 nM by JC-1 staining; assay type: functional, cell-based; settings: TDE = time-dependent effect
Procedure, shortened: (§7)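 HeLa cells treated 24 or 48 h, then stained with the potentiometric dye JC-1. Proportion of cells with depolarised mitochondria read by flow cytometry. Mean ± SEM of three independent experiments.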

[28] = system: HeLa; experiment: Induction of apoptosis in human HeLa cells assessed as ROS production at 10 to 100 nM after 24 to 48 hrs by HE staining-based flow cytometry relative to control; assay type: functional, cell-based; procedure, shortened: as §4
[29] = system: HT-29; experiment: Cell cycle arrest in human HT-29 cells assessed as accumulation at G2/M phase at 20 nM after 24 hrs by propidium iodide staining-based flow cytometry; assay type: functional; procedure, shortened: as §3
[30] = system: Jurkat; experiment: Cell cycle arrest in human Jurkat cells assessed as accumulation at G2/M phase at 20 nM after 24 hrs by propidium iodide staining-based flow cytometry; assay type: functional; procedure, shortened: as §3
[31] = system: PBL; experiment: Cytotoxicity against human PHA-stimulated PBL cells after 72 hrs by MTT assay; assay type: cell-based
Procedure, shortened: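 Peripheral blood lymphocytes from healthy donors isolated on a Lymphoprep gradient and rested overnight in RPMI-1640 with 10% FBS. Nonadherent cells at 5 × 10^5 cells/mL, with 2.5 μg/mL PHA for proliferating cultures or without it for resting ones. Compound exposure 72 h, viability by MTT. Mean ± SEM of three experiments.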

[32] = system: A549; experiment: Resistance index, ratio of IC50 for human A549-T12 cells to IC50 for human A549 cells; assay type: functional; procedure, shortened: as §5
[33] = system: HeLa; experiment: Induction of apoptosis in human HeLa cells assessed as mitochondrial membrane depolarization after 24 to 48 hrs by JC-1 staining; assay type: functional, cell-based; procedure, shortened: as §7
[34] = system: HeLa; experiment: Induction of apoptosis in human HeLa cells assessed as early apoptotic cells after 24 to 48 hrs by annexin V-FITC/Propidium iodide staining-based flow cytometry; assay type: functional, cell-based; procedure, shortened: as §6
[35] = system: HT-29; experiment: Cell cycle arrest in human HT-29 cells assessed as accumulation at G2/M phase after 24 hrs by propidium iodide staining-based flow cytometry; assay type: functional; procedure, shortened: as §3

SMILES: COC(=O)c1sc2ccc(C)cc2c1Nc1cc(OC)c(OC)c(OC)c1
pIC50 [1]: 6.40 | pIC50 [2]: 6.73 | pIC50 [3]: 5.33 | pIC50 [4]: 6.27 | pIC50 [5]: 5.55 | pIC50 [6]: 6.14 | pIC50 [7]: 6.52

SMILES: COc1ccc(/C=C\c2cc(OC)c(OC)c(OC)c2)cc1OP(=O)([O-])[O-].[Na+].[Na+] [FOSBRETABULIN DISODIUM]
Activity [8]: 44.5%

inhibition [9]: 95% | inhibition [10]: 71% | pIC50 [11]: 5.92
SMILES: COC(=O)c1sc2cc(C)ccc2c1Nc1cc(OC)c(OC)c(OC)c1
pIC50 [1]: 9.51 | pIC50 [2]: 9.15 | pIC50 [3]: 7.69 | pIC50 [4]: 8.92 | pIC50 [5]: 7.97 | pIC50 [6]: 9.22 | pIC50 [7]: 8.72

SMILES: COc1cccc2c1C(=O)c1c(O)c3c(c(O)c1C2=O)C[C@@](O)(C(=O)CO)C[C@@H]3O[C@H]1C[C@H](N)[C@H](O)[C@H](C)O1 [DOXORUBICIN]
pIC50 [12]: 7.02 | Ratio IC50 [13]: 118 | pIC50 [14]: 4.95

SMILES: COc1ccc(/C=C\c2cc(OC)c(OC)c(OC)c2)cc1O [COMBRETASTATIN A4]
pIC50 [2]: 8.30

inhibition [9]: 76% | inhibition [10]: 54% | pIC50 [11]: 6.12
SMILES: COC(=O)c1sc2c(OC)cccc2c1Nc1cc(OC)c(OC)c(OC)c1
pIC50 [1]: 8.46 | pIC50 [2]: 8.64 | pIC50 [3]: 7.59 | pIC50 [4]: 7.02 | pIC50 [5]: 7.48 | pIC50 [6]: 7.25 | pIC50 [7]: 7.83

SMILES: COC(=O)c1sc2ccccc2c1Nc1cc(OC)c(OC)c(OC)c1
pIC50 [1]: 6.37 | pIC50 [2]: 6.75 | pIC50 [3]: 5.81 | pIC50 [4]: 6.10 | pIC50 [5]: 5.55 | pIC50 [6]: 6.31 | pIC50 [7]: 6.52

inhibition [9]: 95% | inhibition [10]: 78% | pIC50 [11]: 6.15
SMILES: COC(=O)c1sc2nc(C)ccc2c1Nc1cc(OC)c(OC)c(OC)c1
Activity [15]: >80% | Activity [16]: Dose-dependent effect | pIC50 [17]: 8.55 | Ratio IC50 [18]: 1.5 | pIC50 [1]: 9.74 | Activity [19]: Active | pIC50 [20]: 7.71 | pIC50 [2]: 9.30 | Activity [21]: >80% | Activity [22]: tde | pIC50 [3]: 9.40 | Activity [23]: Dose-dependent effect | Activity [24]: >80% | pIC50 [4]: 9.28 | Activity [25]: Active | pIC50 [5]: 7.79 | pIC50 [26]: 8.38 | Activity [27]: tde | Activity [28]: Active | pIC50 [12]: 8.72 | Ratio IC50 [13]: 0.3 | pIC50 [14]: 9.30 | Activity [29]: Active | Activity [30]: Active | pIC50 [31]: 5.47 | Ratio IC50 [32]: 1.2 | Activity [33]: Dose-dependent effect | pIC50 [6]: 9.22 | Activity [34]: Dose-dependent effect | Activity [35]: Dose-dependent effect | pIC50 [7]: 9.46

SMILES: CCOC(=O)c1sc2ncccc2c1Nc1cc(OC)c(OC)c(OC)c1
pIC50 [1]: 5.68 | pIC50 [2]: 5.73 | pIC50 [3]: 5.21 | pIC50 [4]: 5.28 | pIC50 [5]: 5.15 | pIC50 [6]: 5.07 | pIC50 [7]: 5.65
